# Data published in ChEMBL document CHEMBL3853327 (J Med Chem, 2016).
# Molecular target: not listed separately
# Test: Inhibition of recombinant wild type HIV1 reverse transcriptase using DIG-dUTP/biotin-dUTP/dTTP assessed as suppression of biotin-dUTP incorporation after 1 hr by ELISA
# Set-up: species or system Human immunodeficiency virus 1
# Settings: not given
# In short: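 Recombinant WT HIV-1 RT in a Roche colorimetric kit: template plus DIG-dUTP, biotin-dUTP and dTTP, ±inhibitor, 1 h at 37 °C. Product captured on streptavidin plate 1 h at 37 °C, anti-DIG-POD 1 h at 37 °C, ABTS developed at 25 °C, read at OD405. IC50 is the concentration inhibiting biotin-dUTP incorporation by 50%.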
row,SMILES,IC50
1,Cc1ccnc2c1NC(=O)c1cccnc1N2C1CC1 [NEVIRAPINE],2.32 µM
2,COC(=O)c1ccc(CN2CCC(Nc3nc(Oc4c(C)cc(C)cc4C)c4sccc4n3)CC2)cc1,1.24 µM

# Test system: Human immunodeficiency virus 1
# Test: Fold resistance, ratio of IC50 for recombinant HIV1 reverse transcriptase K103N/Y181C double mutant to IC50 for wild type HIV1 reverse transcriptase
# Settings: not given
# In short: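 Ratio of mutant to WT IC50. Recombinant WT and K103N/Y181C RT were assayed with a kit: template plus DIG-dUTP, biotin-dUTP and dTTP, with or without inhibitor, 1 h at 37 °C. Product was captured on streptavidin, detected with anti-DIG-POD and ABTS, and read at 405 nm. IC50 is the concentration inhibiting biotin-dUTP incorporation by 50%.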
row,SMILES,Ratio IC50
1,COC(=O)c1ccc(CN2CCC(Nc3nc(Oc4c(C)cc(C)cc4C)c4sccc4n3)CC2)cc1,9.92

# Test system: Human immunodeficiency virus 1
# Test: Antiviral activity against HIV1 3B harboring reverse transcriptase F227L/V106A double mutant infected in human MT4 cells assessed as protection against virus induced cytotoxicity after 5 days by MTT assay
# Assay type: functional, cell-based
# Settings: Human immunodeficiency virus 1, 3B, MT4, 120 h
# In short: (§1)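 MTT cytopathicity assay in MT-4 cells (6 × 10^5 cells/mL). Compounds serially diluted 5-fold in triplicate wells, run in parallel on infected and mock-infected cells. Virus added at 100−300 CCID50 per well. Viability read spectrophotometrically at 540 and 690 nm after 5 days, using the median OD of three wells. EC50 is the concentration giving 50% protection from viral cytopathogenicity.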
row,SMILES,EC50
1,Cc1ccnc2c1NC(=O)c1cccnc1N2C1CC1 [NEVIRAPINE],> 15 µM
2,COC(=O)c1ccc(CN2CCC(Nc3nc(Oc4c(C)cc(C)cc4C)c4sccc4n3)CC2)cc1,1.85 µM

# Test system: not listed separately
# Test: Selectivity index, ratio of CC50 for human mock-infected MT4 cells to EC50 for HIV1 3B harboring reverse transcriptase F227L/V106A double mutant infected in human MT4 cells
# Assay type: toxicity, cell-based
# Settings: MT4 cells (mock-infected for CC50, HIV-1 infected for EC50)
# In short: (§2)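 Selectivity index is CC50/EC50. CC50 is the concentration that reduces OD540 of mock-infected MT-4 cells by 50% in the 5-day MTT assay. EC50 is the 50% protection from virus-induced cytopathicity, measured in parallel on infected wells.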
row,SMILES,selectivity ratio
1,COC(=O)c1ccc(CN2CCC(Nc3nc(Oc4c(C)cc(C)cc4C)c4sccc4n3)CC2)cc1,13

# Test system: not listed separately
# Test: Selectivity index, ratio of CC50 for human mock-infected MT4 cells to EC50 for HIV1 3B harboring reverse transcriptase K103N mutant infected in human MT4 cells
# Assay type: toxicity, cell-based
# Settings: MT4 cells (mock-infected for CC50, HIV-1 infected for EC50)
# In short: as §2
row,SMILES,selectivity ratio
1,COC(=O)c1ccc(CN2CCC(Nc3nc(Oc4c(C)cc(C)cc4C)c4sccc4n3)CC2)cc1,263

# Test system: Human immunodeficiency virus 1
# Test: Antiviral activity against HIV1 3B harboring reverse transcriptase Y188L mutant infected in human MT4 cells assessed as protection against virus induced cytotoxicity after 5 days by MTT assay
# Assay type: functional, cell-based
# Settings: Human immunodeficiency virus 1, 3B, MT4, 120 h
# In short: as §1
row,SMILES,EC50
1,Cc1ccnc2c1NC(=O)c1cccnc1N2C1CC1 [NEVIRAPINE],> 15 µM
2,COC(=O)c1ccc(CN2CCC(Nc3nc(Oc4c(C)cc(C)cc4C)c4sccc4n3)CC2)cc1,0.243 µM

# Test system: Human immunodeficiency virus 1
# Test: Antiviral activity against HIV1 RES056 harboring reverse transcriptase K103N/Y181C double mutant infected in human MT4 cells assessed as protection against virus induced cytotoxicity after 5 days by MTT assay
# Assay type: functional, cell-based
# Settings: Human immunodeficiency virus 1, RES056, MT4, 120 h
# In short: as §1, with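 “wells.” for “wells. EC50 is the concentration giving 50% protection from viral cytopathogenicity.”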
row,SMILES,EC50
1,Cc1ccnc2c1NC(=O)c1cccnc1N2C1CC1 [NEVIRAPINE],≥ 7.59 µM

# Test system: Human immunodeficiency virus 1
# Test: Antiviral activity against HIV1 3B harboring reverse transcriptase Y181C mutant infected in human MT4 cells assessed as protection against virus induced cytotoxicity after 5 days by MTT assay
# Assay type: functional, cell-based
# Settings: Human immunodeficiency virus 1, 3B, MT4, 120 h
# In short: as §1, with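 “wells.” for “wells. EC50 is the concentration giving 50% protection from viral cytopathogenicity.”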
row,SMILES,EC50
1,Cc1ccnc2c1NC(=O)c1cccnc1N2C1CC1 [NEVIRAPINE],15 µM
2,COC(=O)c1ccc(CN2CCC(Nc3nc(Oc4c(C)cc(C)cc4C)c4sccc4n3)CC2)cc1,0.161 µM

# Test system: not listed separately
# Test: Antiviral activity against HIV2 ROD harboring reverse transcriptase infected in human MT4 cells assessed as protection against virus induced cytotoxicity after 5 days by MTT assay
# Assay type: functional, cell-based, Human immunodeficiency virus type 2 (ISOLATE ROD)
# Settings: Human immunodeficiency virus 2, MT4, 120 h
# In short: as §1
row,SMILES,EC50
1,COC(=O)c1ccc(CN2CCC(Nc3nc(Oc4c(C)cc(C)cc4C)c4sccc4n3)CC2)cc1,> 24.9 µM

# Test system: not listed separately
# Test: Cytotoxicity against human mock-infected MT4 cells assessed as reduction in cell viability after 5 days by MTT assay
# Assay type: toxicity, cell-based
# Settings: not given
# In short: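 Mock-infected MT-4 cells (6 × 10^5 cells/mL at seeding) with serial 5-fold compound dilutions in triplicate wells. Viability read by MTT after 5 days, absorbance at 540 and 690 nm, median OD of three wells. CC50 is the concentration reducing OD540 of mock-infected cells by 50%.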
row,SMILES,CC50 at 120 h
1,Cc1ccnc2c1NC(=O)c1cccnc1N2C1CC1 [NEVIRAPINE],> 15 µM
2,COC(=O)c1ccc(CN2CCC(Nc3nc(Oc4c(C)cc(C)cc4C)c4sccc4n3)CC2)cc1,24.9 µM

# Molecular target: Human immunodeficiency virus type 1 reverse transcriptase (Human immunodeficiency virus 1, UniProt Q72547, K103N/Y181C)
# Test: Inhibition of recombinant HIV1 reverse transcriptase K103N/Y181C double mutant using DIG-dUTP/biotin-dUTP/dTTP assessed as suppression of biotin-dUTP incorporation after 1 hr by ELISA
# Settings: not given
row,SMILES,IC50
1,COC(=O)c1ccc(CN2CCC(Nc3nc(Oc4c(C)cc(C)cc4C)c4sccc4n3)CC2)cc1,12.3 µM

# Test system: Human immunodeficiency virus 1
# Test: Antiviral activity against HIV1 3B harboring reverse transcriptase L100I mutant infected in human MT4 cells assessed as protection against virus induced cytotoxicity after 5 days by MTT assay
# Assay type: functional, cell-based
# Settings: Human immunodeficiency virus 1, 3B, MT4, 120 h
# In short: as §1
row,SMILES,EC50
1,Cc1ccnc2c1NC(=O)c1cccnc1N2C1CC1 [NEVIRAPINE],2.11 µM
2,COC(=O)c1ccc(CN2CCC(Nc3nc(Oc4c(C)cc(C)cc4C)c4sccc4n3)CC2)cc1,0.65 µM

# Test system: not listed separately
# Test: Selectivity index, ratio of CC50 for human mock-infected MT4 cells to EC50 for HIV1 RES056 harboring reverse transcriptase K103N/Y181C double mutant infected in human MT4 cells
# Assay type: toxicity, cell-based
# Settings: MT4 cells (mock-infected for CC50, HIV-1 infected for EC50)
# In short: as §2
row,SMILES,selectivity ratio
1,COC(=O)c1ccc(CN2CCC(Nc3nc(Oc4c(C)cc(C)cc4C)c4sccc4n3)CC2)cc1,5

# Test system: not listed separately
# Test: Selectivity index, ratio of CC50 for human mock-infected MT4 cells to EC50 for HIV1 3B harboring reverse transcriptase Y181C mutant infected in human MT4 cells
# Assay type: toxicity, cell-based
# Settings: MT4 cells (mock-infected for CC50, HIV-1 infected for EC50)
# In short: as §2
row,SMILES,selectivity ratio
1,COC(=O)c1ccc(CN2CCC(Nc3nc(Oc4c(C)cc(C)cc4C)c4sccc4n3)CC2)cc1,154

# Test system: Human immunodeficiency virus 1
# Test: Antiviral activity against wild type HIV1 3B harboring reverse transcriptase infected in human MT4 cells assessed as protection against virus induced cytotoxicity after 5 days by MTT assay
# Assay type: functional, cell-based
# Settings: Human immunodeficiency virus 1, 3B, MT4, 120 h
# In short: as §1, with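 “wells.” for “wells. EC50 is the concentration giving 50% protection from viral cytopathogenicity.”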
row,SMILES,EC50
1,COC(=O)c1ccc(CN2CCC(Nc3nc(Oc4c(C)cc(C)cc4C)c4sccc4n3)CC2)cc1,0.0154 µM

# Test system: not listed separately
# Test: Selectivity index, ratio of CC50 for human mock-infected MT4 cells to EC50 for HIV1 3B harboring reverse transcriptase L100I mutant infected in human MT4 cells
# Assay type: toxicity, cell-based
# Settings: MT4 cells (mock-infected for CC50, HIV-1 infected for EC50)
# In short: as §2
row,SMILES,selectivity ratio
1,COC(=O)c1ccc(CN2CCC(Nc3nc(Oc4c(C)cc(C)cc4C)c4sccc4n3)CC2)cc1,38

# Test system: not listed separately
# Test: Selectivity index, ratio of CC50 for human mock-infected MT4 cells to EC50 for HIV1 3B harboring reverse transcriptase E138K mutant infected in human MT4 cells
# Assay type: toxicity, cell-based
# Settings: MT4 cells (mock-infected for CC50, HIV-1 infected for EC50)
# In short: as §2
row,SMILES,selectivity ratio
1,COC(=O)c1ccc(CN2CCC(Nc3nc(Oc4c(C)cc(C)cc4C)c4sccc4n3)CC2)cc1,629

# Test system: not listed separately
# Test: Selectivity index, ratio of CC50 for human mock-infected MT4 cells to EC50 for HIV1 3B harboring reverse transcriptase Y188L mutant infected in human MT4 cells
# Assay type: toxicity, cell-based
# Settings: MT4 cells (mock-infected for CC50, HIV-1 infected for EC50)
# In short: as §2
row,SMILES,selectivity ratio
1,COC(=O)c1ccc(CN2CCC(Nc3nc(Oc4c(C)cc(C)cc4C)c4sccc4n3)CC2)cc1,102

# Test system: Human immunodeficiency virus 1
# Test: Antiviral activity against HIV1 3B harboring reverse transcriptase K103N mutant infected in human MT4 cells assessed as protection against virus induced cytotoxicity after 5 days by MTT assay
# Assay type: functional, cell-based
# Settings: Human immunodeficiency virus 1, 3B, MT4, 120 h
# In short: as §1
row,SMILES,EC50
1,Cc1ccnc2c1NC(=O)c1cccnc1N2C1CC1 [NEVIRAPINE],5.39 µM
2,COC(=O)c1ccc(CN2CCC(Nc3nc(Oc4c(C)cc(C)cc4C)c4sccc4n3)CC2)cc1,0.0946 µM

# Test system: not listed separately
# Test: Selectivity index, ratio of CC50 for human mock-infected MT4 cells to EC50 for wild type HIV1 3B harboring reverse transcriptase infected in human MT4 cells
# Assay type: toxicity, cell-based
# Settings: MT4 cells (mock-infected for CC50, HIV-1 infected for EC50)
# In short: as §2
row,SMILES,selectivity ratio
1,COC(=O)c1ccc(CN2CCC(Nc3nc(Oc4c(C)cc(C)cc4C)c4sccc4n3)CC2)cc1,1610

# Test system: Human immunodeficiency virus 1
# Test: Antiviral activity against HIV1 3B harboring reverse transcriptase E138K mutant infected in human MT4 cells assessed as protection against virus induced cytotoxicity after 5 days by MTT assay
# Assay type: functional, cell-based
# Settings: Human immunodeficiency virus 1, 3B, MT4, 120 h
# In short: as §1
row,SMILES,EC50
1,Cc1ccnc2c1NC(=O)c1cccnc1N2C1CC1 [NEVIRAPINE],0.271 µM
2,COC(=O)c1ccc(CN2CCC(Nc3nc(Oc4c(C)cc(C)cc4C)c4sccc4n3)CC2)cc1,0.0395 µM
